Assay results pooled from the literature.
Target: Serine/threonine-protein kinase 17A (STK17A, Homo sapiens, UniProt Q9UEE5)
One construct used (Q9UEE5 1-414): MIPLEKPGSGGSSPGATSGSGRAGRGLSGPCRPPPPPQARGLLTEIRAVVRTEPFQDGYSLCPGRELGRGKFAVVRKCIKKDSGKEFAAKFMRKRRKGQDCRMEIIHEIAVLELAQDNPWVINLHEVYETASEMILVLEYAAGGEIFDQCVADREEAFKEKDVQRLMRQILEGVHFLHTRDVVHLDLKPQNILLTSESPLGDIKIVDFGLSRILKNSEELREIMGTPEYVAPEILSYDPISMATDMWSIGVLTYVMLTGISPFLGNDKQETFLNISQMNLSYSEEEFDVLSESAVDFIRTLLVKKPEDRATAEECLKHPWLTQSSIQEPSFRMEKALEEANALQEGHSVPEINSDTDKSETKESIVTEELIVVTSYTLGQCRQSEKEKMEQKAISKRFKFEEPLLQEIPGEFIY

`Cc1nn(C)cc1-c1nc2c(N3CCN(Cc4ccc(Cl)cc4)CC3)c(Cl)cnc2[nH]1` gave a remaining binding of 13% (binding; competition with immobilised ligand; 1 µM).
With `COc1ncccc1-c1cnn2ccc(N3CCN(C(=O)OC(C)C)CC3)nc12` the remaining binding was 6.4% (binding; competition with immobilised ligand; 1 µM).
For `CC(C)(C)c1cc(C=C(C#N)C#N)cc(Br)c1O`, the remaining activity was 92.3% (enzyme activity; inhibitor; 0.5 µM).
`Nc1ncc(-c2nc(N3CCOCC3)nc(N3CCOCC3)n2)c(C(F)F)n1` has a remaining binding of 89% (binding; competition with immobilised ligand; 10 µM).
For `C#Cc1n[nH]c2c(-c3cn([C@@H](C)c4ccccc4)c(=O)[nH]c3=O)cc(F)cc12`, the inhibition was 1.1% (enzyme activity; inhibitor; 0.1 µM).
For `Cn1cc(-c2cc(F)cc(N3CCn4c(cc5c4CCCC5)C3=O)c2CO)cc(Nc2ccc(N3CCN(C4COC4)CC3)cn2)c1=O`, the inhibition was 3% (enzyme activity; inhibitor; 0.1 µM).
`O=c1[nH]c2ccccc2n1C1CCN(Cc2ccc(-c3[nH]c4cc5ncnc5cc4nc3-c3ccccc3)cc2)CC1` gave a remaining signal of 98.2% (cell-free assay; 0.5 µM).
`Cn1cc(-c2cccc(N3CCc4c(sc5c4CC(C)(C)C5)C3=O)c2CO)cc(Nc2ccncn2)c1=O` has an inhibition of -5% (enzyme activity; inhibitor; 1 µM).
For `C#Cc1n[nH]c2c(-c3cn([C@@H](C)c4ccccn4)c(=O)[nH]c3=O)cc(F)cc12`, the inhibition was -0.6% (enzyme activity; inhibitor; 0.1 µM).
The remaining binding of `Cn1cncc1[C@](O)(COc1ccc(C#N)cc1-c1ccc(OC(F)(F)F)cc1)c1ccc(C#N)cc1` is reported as 100% (cell-free assay; competition with immobilised ligand; 1 µM).
